Assay results from ChEMBL document CHEMBL5576114, “Inhibition of DXR in the MEP pathway with lipophilic N-alkoxyaryl FR900098 analogs” (RSC Med Chem, 2024).
≈ marks a conversion by molar mass, not a printed value. Calls of active or inactive are those of the source. No cut-off for these calls is given here.

Experiments:
Plasmodium falciparum [1] = test: Antiplasmodial activity against Plasmodium falciparum 3D7 assessed as reduction in parasite growth by measuring DNA content after 3 days by PicoGreen staining based FLUOstar omega microplate reader analysis; assay type: functional, organism-based; conditions: 3D7, 72 h
Procedure, shortened: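 Asynchronous cultures in 2% hematocrit, RPMI-1640 complete medium with 0.5% Albumax, under 5% O2/5% CO2/90% N2 at 37 °C. Diluted to 0.5% parasitemia, inhibitors 1.2 nM to 492.4 µM added at start. Growth read after 3 days as DNA content by PicoGreen fluorescence (485/528 nm). IC50 from 4-parameter nonlinear regression; technical duplicate, biological triplicate.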

[2] = system: Mycobacterium tuberculosis; test: Antibacterial activity against Mycobacterium tuberculosis H37Rv assessed as reduction in bacterial growth incubated for 2 weeks by macroscopic plate reader analysis; assay type: functional; conditions: 336 h
Procedure, shortened: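 H37Rv grown in 7H9 broth with 0.08% NaCl, 0.4% glucose, 0.05% casitone and 0.05% tyloxapol, then diluted 1:500. Compounds were made as 20 mg/mL DMSO stocks and run as eleven 2-fold serial dilutions. Plates were held 2 weeks at 37 °C and MIC99 was read macroscopically. Three independent measurements.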

Plasmodium falciparum [3] = test: Antiplasmodial activity against Plasmodium falciparum E1-C12 harboring with had1 mutation assessed as reduction in parasite growth by measuring DNA content after 3 days by PicoGreen staining based FLUOstar omega microplate reader analysis; assay type: functional, organism-based; conditions: time 3.0 day
Procedure, shortened: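 E1-C12 (had1) parasites, asynchronous, at 2% hematocrit in RPMI-1640/0.5% Albumax with hypoxanthine, under 5% O2/5% CO2/90% N2 at 37 °C. Started at 0.5% parasitemia and dosed at 1.2 nM–492.4 µM. After 3 days, DNA was stained with PicoGreen (ex 485/em 528). IC50 came from a 4-parameter fit; technical duplicates, biological triplicates.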

Plasmodium falciparum [4] = test: Antiplasmodial activity against Plasmodium falciparum E1-C12 harboring with had1 mutation assessed as reduction in parasite growth by measuring DNA content after 3 days in presence of IPP by PicoGreen staining based FLUOstar omega microplate reader analysis; assay type: functional, organism-based; conditions: time 3.0 day
Procedure, shortened: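 IPP rescue in had1 E1-C12 parasites: 125 µM IPP was present for the whole assay. Cultures at 2% hematocrit in Albumax-supplemented RPMI, 5% O2/5% CO2, 37 °C, started at 0.5% parasitemia. Inhibitors were dosed at 1.2 nM–492.4 µM, and growth was read after 3 days by PicoGreen fluorescence. 4-parameter fit; duplicate wells, biological triplicates.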

[5] = Cytotoxicity against human HepG2 cells assessed as reduction in cell viability after 24 hrs by Cell Titer Glo assay; assay type: toxicity, cell-based
Procedure, shortened: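 HepG2 cells in DMEM with 4 mM L-glutamine and 4.5 g/L glucose, trypsinized and plated from a 4×10^5 cells/mL suspension. Compounds were tested as two-fold dilutions from 100 to 0.1 µg/mL, with a DMSO-only control, in duplicate. After 24 h at 37 °C, 5% CO2, CellTiter-Glo luminescence was read after 20 min in the dark.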

[6] = target: T1, 1-deoxy-D-xylulose 5-phosphate reductoisomerase, apicoplastic (Plasmodium falciparum (isolate 3D7)) (UniProt Q8IKG4); test: Inhibition of Plasmodium falciparum DXR expressed in Escherichia coli BL21 CodonPlus (DE3)-RIL cells assessed as remaining activity using DOXP as substrate at 100 uM in presence of NADPH by UV-visible spectrophotometry relative to control
T1 sequence (whole entry): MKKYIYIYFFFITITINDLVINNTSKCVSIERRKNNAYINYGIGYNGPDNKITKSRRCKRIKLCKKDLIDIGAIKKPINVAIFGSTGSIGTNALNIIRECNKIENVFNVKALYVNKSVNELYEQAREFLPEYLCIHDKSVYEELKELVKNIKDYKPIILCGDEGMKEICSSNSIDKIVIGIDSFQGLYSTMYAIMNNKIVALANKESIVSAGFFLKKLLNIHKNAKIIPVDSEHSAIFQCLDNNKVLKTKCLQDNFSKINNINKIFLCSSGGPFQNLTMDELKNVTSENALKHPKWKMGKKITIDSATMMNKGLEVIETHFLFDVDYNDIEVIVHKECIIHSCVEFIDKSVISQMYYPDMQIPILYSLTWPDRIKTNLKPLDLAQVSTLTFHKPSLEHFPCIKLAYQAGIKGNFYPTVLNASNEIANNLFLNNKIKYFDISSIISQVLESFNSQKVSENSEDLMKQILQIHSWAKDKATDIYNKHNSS
Procedure, shortened: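 Recombinant His-tagged PfDXR purified by TALON affinity. Assay at 37 °C in 100 mM Tris pH 7.8, 25 mM MgCl2, 0.86 µM enzyme, 150 µM NADPH; reaction started with 144 µM DOXP. NADPH oxidation followed at 340 nm. Single inhibitor concentration 100 µM, given as percent remaining activity; technical duplicates.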

[7] = target: T2, 1-deoxy-D-xylulose 5-phosphate reductoisomerase (Mycobacterium tuberculosis) (UniProt P9WNS1); test: Inhibition of Mycobacterium tuberculosis DXR expressed in Escherichia coli BL21 CodonPlus (DE3)-RIL cells assessed as remaining activity using DOXP as substrate at 100 uM in presence of NADPH by UV-visible spectrophotometry relative to control
T2 sequence (whole entry): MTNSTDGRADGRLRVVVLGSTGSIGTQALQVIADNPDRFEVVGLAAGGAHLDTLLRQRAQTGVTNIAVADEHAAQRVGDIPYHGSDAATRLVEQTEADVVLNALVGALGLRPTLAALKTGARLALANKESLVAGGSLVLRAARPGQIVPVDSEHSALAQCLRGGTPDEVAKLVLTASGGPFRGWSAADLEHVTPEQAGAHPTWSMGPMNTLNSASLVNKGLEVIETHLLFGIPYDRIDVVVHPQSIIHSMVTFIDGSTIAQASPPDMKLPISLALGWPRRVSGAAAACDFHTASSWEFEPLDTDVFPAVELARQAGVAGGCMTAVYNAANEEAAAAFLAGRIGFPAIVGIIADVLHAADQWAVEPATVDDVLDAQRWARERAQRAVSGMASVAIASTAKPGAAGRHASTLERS
Procedure, shortened: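 Recombinant MtbDXR (pET101/D-TOPO in E. coli BL21 CodonPlus (DE3)-RIL, IMAC-purified) at 0.89 µM in 100 mM MES pH 6.5, 25 mM MgCl2, 150 µM NADPH, 47 µM DOXP, 37 °C. Inhibitor was tested at a single 100 µM. NADPH oxidation was followed at 340 nm, and percent remaining activity was reported. Technical duplicates.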

[8] = target: T3, 1-deoxy-D-xylulose 5-phosphate reductoisomerase, apicoplastic (Plasmodium falciparum (isolate 3D7), UniProt Q8IKG4); test: Inhibition of Plasmodium falciparum DXR expressed in Escherichia coli BL21 CodonPlus (DE3)-RIL cells using DOXP as substrate in presence of NADPH by UV-visible spectrophotometry
T3 sequence (Q8IKG4 whole entry): T1 sequence (whole entry)

[9] = target: T1, 1-deoxy-D-xylulose 5-phosphate reductoisomerase, apicoplastic (Plasmodium falciparum (isolate 3D7)); test: Inhibition of Plasmodium falciparum DXR expressed in Escherichia coli BL21 CodonPlus (DE3)-RIL cells using DOXP as substrate at 100 uM in presence of NADPH by UV-visible spectrophotometry relative to control
Procedure, shortened: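 PfDXR single-point test at 100 µM inhibitor. Conditions: 0.86 µM IMAC-purified enzyme, 100 mM Tris pH 7.8, 25 mM MgCl2, 150 µM NADPH, 37 °C. Reaction was started with 144 µM DOXP, and NADPH oxidation was monitored at 340 nm. Percent remaining activity was reported; technical duplicates.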

| SMILES | IC50 (Plasmodium falciparum [1]) | MIC [2] | Activity (Plasmodium falciparum [3]) | Activity (Plasmodium falciparum [4]) | IC50 at 24 h [5] | Activity [6] | Activity [7] | IC50 [8] | inhibition [9] |
| --- | --- | --- | --- | --- | --- | --- | --- | --- | --- |
| COc1ccc(C(C)ON(CCC(c2ccc(Cl)c(Cl)c2)P(=O)(OCOC(=O)C(C)(C)C)OCOC(=O)C(C)(C)C)C(C)=O)cc1 (centres undefined) | 0.37 µM | 6.5 µM (≈ 4.58 µg/mL) | Active | inactive | > 140 µM | – | – | – | – |
| CC(=O)N(CCC(c1ccc(Cl)c(Cl)c1)P(=O)(O)O)OCc1ccc(-c2ccc(C(C)C)cc2)cc1 (centres undefined) | 38.1 µM | 45 µM (≈ 24.8 µg/mL) | – | – | – | 56.1% | 63.2% | – | – |
| CC(=O)N(CCC(c1ccc(Cl)c(Cl)c1)P(=O)(OCOC(=O)C(C)(C)C)OCOC(=O)C(C)(C)C)OCc1ccc(Br)cc1 (centres undefined) | 34.8 µM | 8.5 µM (≈ 6.29 µg/mL) | – | – | – | – | – | – | – |
| CC(=O)N(CCC(c1ccc(Cl)c(Cl)c1)P(=O)(OCOC(=O)C(C)(C)C)OCOC(=O)C(C)(C)C)OCc1ccc(-c2ccc(C(C)C)cc2)cc1 (centres undefined) | 14.9 µM | > 128 µM | – | – | – | – | – | – | – |
| CC(=O)N(CCC(c1ccc(Cl)c(Cl)c1)P(=O)(O)O)OCCCCc1ccccc1 (centres undefined) | 63.3 µM | 3.1 µM (≈ 1.47 µg/mL) | – | – | – | 25.6% | 99.1% | – | – |
| CC(=O)N(CCC(c1ccc(Cl)c(Cl)c1)P(=O)(OCOC(=O)C(C)(C)C)OCOC(=O)C(C)(C)C)OC(C)c1ccc(Cl)cc1 (centres undefined) | 30.1 µM | 13.3 µM (≈ 9.43 µg/mL) | – | – | – | – | – | – | – |
| CC(=O)N(CCC(c1ccc(Cl)c(Cl)c1)P(=O)(O)O)OCc1ccccc1 (centres undefined) | 31.5 µM | > 214 µM | – | – | – | 26.7% | 34.2% | – | – |
| CC(=O)N(CCC(c1ccc(Cl)c(Cl)c1)P(=O)(O)O)OC(C)c1ccc(C(F)(F)F)cc1 (centres undefined) | 79.2 µM | > 91 µM | – | – | – | 74.7% | 59.6% | – | – |
| CC(=O)N(O)CCC(c1ccc(Cl)c(Cl)c1)P(=O)(OCOC(=O)C(C)(C)C)OCOC(=O)C(C)(C)C (centres undefined) | 13 µM | 8.1 µM (≈ 4.62 µg/mL) | – | – | – | – | – | – | – |
| CC(=O)N(CCC(c1ccc(Cl)c(Cl)c1)P(=O)(O)O)OC(C)c1ccc(C)cc1 (centres undefined) | 3.53 µM | > 101 µM | Active | inactive | > 200 µM | – | 30.7% | 1.21 µM | > 90% |
| CC(=O)N(CCC(c1ccc(Cl)c(Cl)c1)P(=O)(O)O)OC(C)c1ccccc1 (centres undefined) | 3.6 µM | > 208 µM | – | – | – | – | 64.6% | 16.8 µM | > 90% |
| CC(=O)N(CCC(c1ccc(Cl)c(Cl)c1)P(=O)(OCOC(=O)C(C)(C)C)OCOC(=O)C(C)(C)C)OCc1ccc(-c2ccccc2)cc1 (centres undefined) | 8.78 µM | 17 µM (≈ 12.5 µg/mL) | – | – | – | – | – | – | – |
| CC(=O)N(CCC(c1ccc(Cl)c(Cl)c1)P(=O)(O)O)OCc1ccc(C(C)C)cc1 (centres undefined) | 68.7 µM | 12.3 µM (≈ 5.83 µg/mL) | – | – | – | – | 80.9% | 26.5 µM | > 90% |
